ChEMBL document CHEMBL1127457, “Nonpeptide renin inhibitors with good intraduodenal bioavailability and efficacy in dog” (J Med Chem, 1994)

Tested on: not listed separately
Experiment: Partition coefficient (logD6.5)
Conditions: octanol/water, pH 6.5

| Structure (SMILES) | logD |
| --- | --- |
| CCCC[C@H](O[C@@H](Cc1ccccc1)C(=O)N1CCC(OCOC)CC1)C(=O)N[C@@H](CC1CCCCC1)[C@@H](O)C[C@H](C(=O)NCCCN1CCOCC1)C(C)C | 3.3 |
| CCCC[C@H](N[C@@H](Cc1ccccc1)C(=O)N1CCC(OCOC)CC1)C(=O)N[C@@H](CC1CCCCC1)[C@@H](O)C[C@H](C(=O)NCCNc1noc(N)n1)C(C)C | 4.07 |

Tested on: not listed separately
Experiment: Average peak plasma concentration of compound after 10 mg/kg intraduodenal administration to Ferret
Conditions: plasma

| Structure (SMILES) | Cmax |
| --- | --- |
| CCCC[C@H](N[C@@H](Cc1ccccc1)C(=O)N1CCC(OCOC)CC1)C(=O)N[C@@H](CC1CCCCC1)[C@@H](O)C[C@H](C(=O)NCCNc1noc(N)n1)C(C)C | 110 ng/mL |

Tested on: not listed separately
Experiment: Average area under curve at 10 mg/kg dose after intraduodenal administration to Ferret
Conditions: in vivo

| Structure (SMILES) | AUC |
| --- | --- |
| CCCC[C@H](N[C@@H](Cc1ccccc1)C(=O)N1CCC(OCOC)CC1)C(=O)N[C@@H](CC1CCCCC1)[C@@H](O)C[C@H](C(=O)NCCNc1noc(N)n1)C(C)C | 54.8 ng·h/mL |

Tested on: not listed separately
Experiment: Oral bioavailability in ferret
Conditions: in vivo

| Structure (SMILES) | bioavailability |
| --- | --- |
| CCCC[C@H](N[C@@H](Cc1ccccc1)C(=O)N1CCC(OCOC)CC1)C(=O)N[C@@H](CC1CCCCC1)[C@@H](O)C[C@H](C(=O)NCCNc1noc(N)n1)C(C)C | 7% |

Tested on: not listed separately
Experiment: Average peak plasma concentration of compound after 1 mg/kg intravenous administration to Ferret
Conditions: plasma

| Structure (SMILES) | Cmax |
| --- | --- |
| CCCC[C@H](N[C@@H](Cc1ccccc1)C(=O)N1CCC(OCOC)CC1)C(=O)N[C@@H](CC1CCCCC1)[C@@H](O)C[C@H](C(=O)NCCNc1noc(N)n1)C(C)C | 320 ng/mL |

Species: Homo sapiens
Conditions: Liver, Microsome

| Structure (SMILES) | Rate (nM min-1 (nM of cytochrome P450)-1) |
| --- | --- |
| CCCC[C@H](O[C@@H](Cc1ccccc1)C(=O)N1CCC(OCOC)CC1)C(=O)N[C@@H](CC1CCCCC1)[C@@H](O)C[C@H](C(=O)NCCCN1CCOCC1)C(C)C | 4.26 |

Target: T1, Renin (Homo sapiens, UniProt P00797)
T1 sequence (P00797 whole entry): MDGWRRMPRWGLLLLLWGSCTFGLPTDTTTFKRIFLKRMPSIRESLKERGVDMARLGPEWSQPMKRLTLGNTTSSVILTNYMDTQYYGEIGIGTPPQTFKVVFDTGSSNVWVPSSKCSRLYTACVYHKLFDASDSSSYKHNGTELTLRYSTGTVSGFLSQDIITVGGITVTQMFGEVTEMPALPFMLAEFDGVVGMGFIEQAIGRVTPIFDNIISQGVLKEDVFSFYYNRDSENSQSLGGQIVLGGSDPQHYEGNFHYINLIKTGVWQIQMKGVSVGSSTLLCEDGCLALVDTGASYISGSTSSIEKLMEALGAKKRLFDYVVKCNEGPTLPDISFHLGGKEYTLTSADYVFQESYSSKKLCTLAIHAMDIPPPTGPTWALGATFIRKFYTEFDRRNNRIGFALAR
Experiment: Tested in vitro for its ability to inhibit the human plasma renin
Assay type: cell-free
Conditions: not given
Method in brief: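 IC50 against renin in plasma from the named species (dog, ferret, human, rat); single determination in most cases.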

| Structure (SMILES) | IC50 |
| --- | --- |
| CCCC[C@H](N[C@@H](Cc1ccccc1)C(=O)N1CCC(OCOC)CC1)C(=O)N[C@@H](CC1CCCCC1)[C@@H](O)C[C@H](C(=O)NCCNc1noc(N)n1)C(C)C | 3.8 nM |

Tested on: not listed separately
Experiment: Partition coefficient (logD7.4)
Conditions: octanol/water, pH 7.4

| Structure (SMILES) | logD |
| --- | --- |
| CCCC[C@H](N[C@@H](Cc1ccccc1)C(=O)N1CCC(OCOC)CC1)C(=O)N[C@@H](CC1CCCCC1)[C@@H](O)C[C@H](C(=O)NCCNc1noc(N)n1)C(C)C | 4.11 |

Tested on: not listed separately
Experiment: Average area under curve for compound at 1 mg/kg dose intravenous administration to Ferret
Conditions: in vivo

| Structure (SMILES) | AUC |
| --- | --- |
| CCCC[C@H](N[C@@H](Cc1ccccc1)C(=O)N1CCC(OCOC)CC1)C(=O)N[C@@H](CC1CCCCC1)[C@@H](O)C[C@H](C(=O)NCCNc1noc(N)n1)C(C)C | 71.3 ng·h/mL |
